ChEMBL document CHEMBL1926598, “Synthesis, anti-inflammatory activity and ulcerogenic liability of novel nitric oxide donating/chalcone hybrids” (Bioorg Med Chem, 2012)

Experiments:
[1] = tested on: Rattus norvegicus; assay: Antiinflammatory activity in albino rat assessed as inhibition of carrageenan-induced paw edema at 100 mg/kg, po administered 30 mins prior to challenge measured after 1 hr relative to untreated control; type: functional
Method in brief: (§1)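 Adult male albino rats (120–140 g), groups of four, fasted 24 h with water allowed. Test compound suspended in 0.5% w/v CMC in water, given orally at 100 mg/kg; controls received CMC alone. After 30 min, 0.1 mL of 1% carrageenan in saline injected subplantar into right hind paw, saline into left. Paw thickness measured by caliper; % inhibition = [(VR−VL)control − (VR−VL)treated]/(VR−VL)control ×100; one-way ANOVA versus control.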

[2] = tested on: Rattus norvegicus; assay: Antiinflammatory activity in albino rat assessed as inhibition of carrageenan-induced paw edema at 100 mg/kg, po administered 30 mins prior to challenge measured after 2 hrs relative to untreated control; type: functional; method in brief: as §1
[3] = tested on: Rattus norvegicus; assay: Antiinflammatory activity in albino rat assessed as inhibition of carrageenan-induced paw edema at 100 mg/kg, po administered 30 mins prior to challenge measured after 3 hrs relative to untreated control; type: functional; method in brief: as §1
[4] = tested on: Rattus norvegicus; assay: Antiinflammatory activity in albino rat assessed as inhibition of carrageenan-induced paw edema at 100 mg/kg, po administered 30 mins prior to challenge measured after 4 hrs relative to untreated control; type: functional; method in brief: as §1
[5] = tested on: Rattus norvegicus; assay: Antiinflammatory activity in albino rat assessed as inhibition of carrageenan-induced paw edema at 100 mg/kg, po administered 30 mins prior to challenge measured after 5 hrs relative to untreated control; type: functional; method in brief: as §1
[6] = tested on: Rattus norvegicus; assay: Gastric toxicity in albino rat assessed as ulcer index at 100 mg/kg, po after 5 hrs; type: organism-based; parameters: dose 100 mg/kg, route oral; conditions: in vivo
Method in brief: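 Rats dosed orally at 100 mg/kg in 0.5% CMC (n = 4). Stomach lesions counted and graded by area: level I <1 mm², II 1–3 mm², III >3 mm². Ulcer index = 1×(level I count) + 2×(level II) + 3×(level III). Mean ± SEM; one-way ANOVA versus control.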

[7] = tested on: Rattus norvegicus; assay: Gastric toxicity in albino rat assessed as loss of mucosal membrane at the area of ulceration at 100 mg/kg, po after 5 hrs by hematoxylin and eosin staining; type: organism-based; parameters: dose 100 mg/kg, route oral; conditions: in vivo
Method in brief: (§2)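 Stomach sections from control and treated rats were dewaxed and hydrated through graded alcohols. They were stained with haematoxylin 5–7 min, differentiated 5–10 s in 1% HCl in 70% alcohol, then stained with 1% eosin for 10 min. Mucosa of the fundic stomach was examined by light microscopy.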

[8] = tested on: Rattus norvegicus; assay: Gastric toxicity in albino rat assessed as change in gastric mucosa structure at 100 mg/kg, po after 5 hrs by hematoxylin and eosin staining; type: organism-based; parameters: dose 100 mg/kg, route oral; conditions: in vivo; method in brief: as §2
[9] = tested on: Rattus norvegicus; assay: Gastric toxicity in albino rat assessed as loss of glandular structure morphology at 100 mg/kg, po after 5 hrs by hematoxylin and eosin staining; type: organism-based; parameters: dose 100 mg/kg, route oral; conditions: in vivo; method in brief: as §2
[10] = Induction of nitric oxide release at 0.1 mM after 1 hr in phosphate buffer at pH 7.4 by Griess assay; type: physicochemical; conditions: pH 7.4, 1 h, 100 µM
Method in brief: (§3)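 Compound at a final 10^-4 M with 0.5 mM N-acetylcysteine in phosphate buffer pH 7.4 at 37 °C. Reaction mixture treated with Griess reagent (sulfanilamide, N-naphthylethylenediamine, phosphoric acid), 10 min at room temperature, absorbance read at 546 nm. Sodium nitrite standards (10–80 nmol/mL) used for calibration. NO reported as mol/mol, n = 4 reaction mixtures.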

[11] = Induction of nitric oxide release at 0.1 mM after 2 hrs in phosphate buffer at pH 7.4 by Griess assay; type: physicochemical; conditions: pH 7.4, 2 h, 100 µM; method in brief: as §3
[12] = Induction of nitric oxide release at 0.1 mM after 3 hrs in phosphate buffer at pH 7.4 by Griess assay; type: physicochemical; conditions: pH 7.4, 3 h, 100 µM; method in brief: as §3
[13] = Induction of nitric oxide release at 0.1 mM after 4 hrs in phosphate buffer at pH 7.4 by Griess assay; type: physicochemical; conditions: pH 7.4, 4 h, 100 µM; method in brief: as §3
[14] = Induction of nitric oxide release at 0.1 mM after 5 hrs in phosphate buffer at pH 7.4 by Griess assay; type: physicochemical; conditions: pH 7.4, 5 h, 100 µM; method in brief: as §3
[15] = Induction of nitric oxide release at 0.1 mM after 6 hrs in phosphate buffer at pH 7.4 by Griess assay; type: physicochemical; conditions: pH 7.4, 6 h, 100 µM; method in brief: as §3
[16] = Induction of nitric oxide release at 0.1 mM in 0.1 N HCl buffer at pH 1.0 by Griess assay; type: physicochemical; conditions: pH 1, 100 µM
Method in brief: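 Griess procedure as at neutral pH, but in 0.1 N HCl pH 1 in place of phosphate buffer. Compound at a final 10^-4 M with N-acetylcysteine, 37 °C. Absorbance read at 546 nm against sodium nitrite standards (10–80 nmol/mL). Release expressed relative to a theoretical 1 mol NO/mol compound.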

[17] = tested on: Rattus norvegicus; assay: Antiinflammatory activity in albino rat assessed as inhibition of carrageenan-induced paw edema at 100 mg/kg, po administered 30 mins prior to challenge measured after 3 hrs relative to indomethacin; type: functional; parameters: scale not given: the % may be the effect or the level left
Method in brief: (§4)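 Carrageenan paw edema in male albino rats (120–140 g, n = 4, fasted 24 h), compound 100 mg/kg po in 0.5% CMC 30 min before subplantar 1% carrageenan (0.1 mL). Percent edema inhibition at the stated hour from right minus left paw thickness versus the CMC control, then expressed as a percentage of the indomethacin (100 mg/kg) response at the same time.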

[18] = tested on: Rattus norvegicus; assay: Gastric toxicity in albino rat assessed as abnormal morphology of fundic gland at 100 mg/kg, po after 5 hrs by hematoxylin and eosin staining; type: organism-based; parameters: dose 100 mg/kg, route oral; conditions: in vivo; method in brief: as §2
[19] = tested on: Rattus norvegicus; assay: Gastric toxicity in albino rat assessed as edema at 100 mg/kg, po after 5 hrs by hematoxylin and eosin staining; type: organism-based; parameters: dose 100 mg/kg, route oral; conditions: in vivo; method in brief: as §2
[20] = tested on: Rattus norvegicus; assay: Gastric toxicity in albino rat assessed as vasodilation of blood capillaries at 100 mg/kg, po after 5 hrs by hematoxylin and eosin staining; type: organism-based; parameters: dose 100 mg/kg, route oral; conditions: in vivo; method in brief: as §2
[21] = tested on: Rattus norvegicus; assay: Gastric toxicity in albino rat assessed as structural damage in mucosal membrane at 100 mg/kg, po after 5 hrs by hematoxylin and eosin staining; type: organism-based; parameters: dose 100 mg/kg, route oral; conditions: in vivo; method in brief: as §2
[22] = tested on: Rattus norvegicus; assay: Gastric toxicity in albino rat assessed as capillary inflammatory cells appearance at 100 mg/kg, po after 5 hrs by hematoxylin and eosin staining; type: organism-based; parameters: dose 100 mg/kg, route oral; conditions: in vivo; method in brief: as §2
[23] = tested on: Rattus norvegicus; assay: Gastric toxicity in albino rat assessed as capillary dilation in lamina propia below fundic gland at 100 mg/kg, po after 5 hrs by hematoxylin and eosin staining; type: organism-based; parameters: dose 100 mg/kg, route oral; conditions: in vivo; method in brief: as §2
[24] = tested on: Rattus norvegicus; assay: Antiinflammatory activity in albino rat assessed as inhibition of carrageenan-induced paw edema at 100 mg/kg, po administered 30 mins prior to challenge measured after 4 hrs relative to indomethacin; type: functional; parameters: scale not given: the % may be the effect or the level left; method in brief: as §4
[25] = tested on: Rattus norvegicus; assay: Gastric toxicity in albino rat assessed as degeneration of fundic gland at 100 mg/kg, po after 5 hrs by hematoxylin and eosin staining; type: organism-based; parameters: dose 100 mg/kg, route oral; conditions: in vivo; method in brief: as §2
[26] = tested on: Rattus norvegicus; assay: Gastric toxicity in albino rat assessed as apoptotic glandular epithelial cells appearance at 100 mg/kg, po after 5 hrs by hematoxylin and eosin staining; type: organism-based, Epithelial cell; parameters: dose 100 mg/kg, route oral; conditions: in vivo; method in brief: as §2

SMILES | inhibition in vivo at 100 mg/kg [1] | inhibition in vivo at 100 mg/kg [2] | inhibition in vivo at 100 mg/kg [3] | inhibition in vivo at 100 mg/kg [4] | inhibition in vivo at 100 mg/kg [5] | UI [6] | Activity [7] | Activity [10] | Activity [11] | Activity [12] | Activity [13] | Activity [14] | Activity [15] | Activity [16] | Activity [22] | also measured
O=C(CBr)Nc1ccc(C(=O)/C=C/c2ccc(Cl)cc2)cc1 | 44% | 52% | 59% | 59% | 54% | 21.4 | Toxic |  |  |  |  |  |  |  |  | Activity [8]: Toxic; Activity [9]: Toxic
O=C(CO[N+](=O)[O-])Nc1ccc(C(=O)/C=C/c2ccc(Cl)cc2)cc1 | 42% | 57% | 69% | 67% | 60% | 2.5 |  | 0.32 mol/mol | 0.37 mol/mol | 0.54 mol/mol | 0.73 mol/mol | 0.75 mol/mol | 0.73 mol/mol | Not Active |  | Activity [17]: 89%; Activity [18]: Non-toxic; Activity [19]: Non-toxic; Activity [20]: Non-toxic
CC(O[N+](=O)[O-])C(=O)Nc1ccc(C(=O)/C=C/c2ccc(Cl)cc2)cc1 (stereo unspecified) | 45% | 55% | 62% | 61% | 56% | 3.5 | Toxic | 0.13 mol/mol | 0.16 mol/mol | 0.46 mol/mol | 0.35 mol/mol | 0.28 mol/mol | 0.16 mol/mol | Not Active |  | Activity [17]: 80%; Activity [21]: Toxic
CC(=O)c1ccc(OCC(=O)Nc2ccc(C(=O)/C=C/c3ccc4c(c3)OCO4)cc2)cc1 | 37% | 43% | 57% | 53% | 50% | 11.2 |  |  |  |  |  |  |  |  | Toxic | Activity [19]: Toxic; Activity [23]: Toxic
O=C(COCc1c(-c2ccccc2)no[n+]1[O-])Nc1ccc(C(=O)/C=C/c2ccc(Cl)cc2)cc1 | 38% | 48% | 66% | 75% | 62% | 1 |  | 0.55 mol/mol | 0.98 mol/mol | 1.22 mol/mol | 1.295 mol/mol | 1.5 mol/mol | 0.87 mol/mol | Not Active | Non-toxic | Activity [24]: 91%; Activity [21]: Non-toxic
O=C(COCc1c(-c2ccccc2)no[n+]1[O-])Nc1ccc(C(=O)/C=C/c2ccc3c(c2)OCO3)cc1 | 34% | 55% | 62% | 72% | 70% | 1.3 |  | 0.5 mol/mol | 0.71 mol/mol | 0.86 mol/mol | 0.89 mol/mol | 1.26 mol/mol | 0.75 mol/mol | Not Active |  | Activity [24]: 87%
COc1ccc2c(c1)c(CC(=O)O)c(C)n2C(=O)c1ccc(Cl)cc1 [INDOMETHACIN] | 56% | 70% | 78% | 83% | 87% | 45.5 | Toxic |  |  |  |  |  |  |  | Toxic | Activity [25]: Toxic; Activity [26]: Toxic
